The values that follow come from ChEMBL document CHEMBL1909613, “Synthesis and biological activity of new bispyridinium salts of 4,4'-bispyridyl-5,5'-perfluoroalkyl-2,2'-bisoxazoles” (Eur J Med Chem, 2011).

The subject of assay [1] is HT-29. Briefly: Cytotoxicity against human HT-29 cells after 72 hrs by MTT assay. Format: functional, cell-based. A digest of the protocol: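 HT-29 cells grown in DMEM with 10% FBS at 37 °C, 95% humidity, 5% CO2. Seeded and held 24 h, then exposed to increasing concentrations in fresh medium for 72 h, quadruplicate wells per concentration. Viability by MTT absorbance at 595 nm. IC50 from a plot of log OD versus log drug concentration.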

Assay [2] has as its target Choline kinase alpha (Homo sapiens, UniProt P35790). Briefly: Inhibition of recombinant human Choline kinase alpha using [methyl-14C]choline chloride as substrate after 30 mins by autoradiography. In short, it runs like this: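 Extracts from cells expressing recombinant human ChoK were incubated 30 min at 37 °C in 100 mM Tris pH 8, 10 mM MgCl2, 10 mM ATP and [methyl-14C]choline chloride. Reaction stopped on ice with 500 mM EDTA. Choline and phosphocholine were separated by silica TLC (0.9% NaCl:methanol:ammonium hydroxide 50:70:5) and quantified by electronic autoradiography. IC50 came from a Hill-equation least-squares fit of PCho/(PCho+Cho) versus inhibitor concentration.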

Structures are written as SMILES. pIC50: −log10 of the molar value.

Chain of Choline kinase alpha (P35790 whole entry): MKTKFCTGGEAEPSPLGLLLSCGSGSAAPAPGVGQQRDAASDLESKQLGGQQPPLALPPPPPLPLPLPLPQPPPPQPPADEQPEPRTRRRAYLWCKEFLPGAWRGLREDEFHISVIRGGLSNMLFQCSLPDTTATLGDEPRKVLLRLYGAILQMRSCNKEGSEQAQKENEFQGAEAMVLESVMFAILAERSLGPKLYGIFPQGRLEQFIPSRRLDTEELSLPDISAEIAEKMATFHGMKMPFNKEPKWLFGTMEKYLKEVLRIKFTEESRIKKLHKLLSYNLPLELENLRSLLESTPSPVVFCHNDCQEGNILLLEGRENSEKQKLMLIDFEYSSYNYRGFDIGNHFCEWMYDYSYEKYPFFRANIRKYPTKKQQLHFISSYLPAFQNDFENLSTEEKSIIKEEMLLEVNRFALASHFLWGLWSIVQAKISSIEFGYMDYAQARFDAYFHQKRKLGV

On to `CN(C)C(=O)C[n+]1ccc(-c2nc(-c3ccc(-c4nc(-c5cc[n+](CC(=O)N(C)C)cc5)c(C(F)(F)C(F)(F)F)o4)cc3)oc2C(F)(F)C(F)(F)F)cc1`, for which the pIC50 (usually the negative decadic logarithm of the IC50, by convention in mol/L) is less than 4.30 in assay [1] (Homo sapiens, HT-29, 72 h) and 4.82 in assay [2].
Taken in the same sequence, the figures for `FC(F)(F)C(F)(F)c1oc(-c2ccc(C(c3ccc(-c4nc(-c5cc[n+](CCCl)cc5)c(C(F)(F)C(F)(F)F)o4)cc3)(C(F)(F)F)C(F)(F)F)cc2)nc1-c1cc[n+](CCCl)cc1` were 5.03 and 4.85.
Consider `OCC[n+]1ccc(-c2nc(-c3ccc(C(c4ccc(-c5nc(-c6cc[n+](CCO)cc6)c(C(F)(F)C(F)(F)C(F)(F)F)o5)cc4)(C(F)(F)F)C(F)(F)F)cc3)oc2C(F)(F)C(F)(F)C(F)(F)F)cc1`, for which the pIC50 in assay [1] (Homo sapiens, HT-29, 72 h) is 5.20; in assay [2] it was 4.87.
As to `CN(C)C(=O)C[n+]1ccc(-c2nc(-c3ccc(-c4nc(-c5cc[n+](CC(=O)N(C)C)cc5)c(C(F)(F)F)o4)cc3)oc2C(F)(F)F)cc1`, the pIC50 in assay [1] (Homo sapiens, HT-29, 72 h) is less than 4.30; in assay [2] it was 5.87.
Taken in the same sequence, the figures for `OCC[n+]1ccc(-c2nc(-c3ccc(C(c4ccc(-c5nc(-c6cc[n+](CCO)cc6)c(C(F)(F)C(F)(F)F)o5)cc4)(C(F)(F)F)C(F)(F)F)cc3)oc2C(F)(F)C(F)(F)F)cc1` [listing 1 of 2 here] were 5.22 and 5.36.
On to `OCC[n+]1ccc(-c2nc(-c3ccc(-c4ccc(-c5nc(-c6cc[n+](CCO)cc6)c(C(F)(F)C(F)(F)F)o5)cc4)cc3)oc2C(F)(F)C(F)(F)F)cc1`, for which the pIC50 is 6.08 in assay [1] (Homo sapiens, HT-29, 72 h) and 5.02 in assay [2].
On to `OCC[n+]1ccc(-c2nc(-c3ccc(-c4ccc(-c5nc(-c6cc[n+](CCO)cc6)c(C(F)(F)F)o5)cc4)cc3)oc2C(F)(F)F)cc1` [listing 1 of 2 here], for which the pIC50 in assay [1] (ht-29) is 5.73; in assay [2], less than 4.70.
For the molecule `FC(F)(F)c1oc(-c2ccc(C(c3ccc(-c4nc(-c5cc[n+](CCCl)cc5)c(C(F)(F)F)o4)cc3)(C(F)(F)F)C(F)(F)F)cc2)nc1-c1cc[n+](CCCl)cc1`, the pIC50 in assay [1] (Homo sapiens, HT-29, 72 h) was 4.86; in assay [2], 4.90.
`OCC[n+]1ccc(-c2nc(-c3ccc(C(c4ccc(-c5nc(-c6cc[n+](CCO)cc6)c(C(F)(F)C(F)(F)F)o5)cc4)(C(F)(F)F)C(F)(F)F)cc3)oc2C(F)(F)C(F)(F)F)cc1` [listing 2 of 2 here]: the pIC50 in assay [1] (ht-29) is 5.11; in assay [2], 5.38.
For `OCC[n+]1ccc(-c2nc(-c3ccc(-c4ccc(-c5nc(-c6cc[n+](CCO)cc6)c(C(F)(F)C(F)(F)C(F)(F)F)o5)cc4)cc3)oc2C(F)(F)C(F)(F)C(F)(F)F)cc1`, the pIC50 in assay [1] (Homo sapiens, HT-29, 72 h) is 5.65; in assay [2], 4.76.
Taken in the same sequence, the figures for `CN(C)C(=O)C[n+]1ccc(-c2nc(-c3ccc(-c4ccc(-c5nc(-c6cc[n+](CC(=O)N(C)C)cc6)c(C(F)(F)C(F)(F)C(F)(F)F)o5)cc4)cc3)oc2C(F)(F)C(F)(F)C(F)(F)F)cc1` were 5.60 and 5.37.
Regarding `CN(C)C(=O)C[n+]1ccc(-c2nc(-c3ccc(-c4ccc(-c5nc(-c6cc[n+](CC(=O)N(C)C)cc6)c(C(F)(F)C(F)(F)F)o5)cc4)cc3)oc2C(F)(F)C(F)(F)F)cc1`, the pIC50 is 5.26 in assay [1] (ht-29) and 5.70 in assay [2].
Consider `CN(C)C(=O)C[n+]1ccc(-c2nc(-c3ccc(-c4ccc(-c5nc(-c6cc[n+](CC(=O)N(C)C)cc6)c(C(F)(F)F)o5)cc4)cc3)oc2C(F)(F)F)cc1`, for which the pIC50 was 5.40 in assay [1] (Homo sapiens, HT-29, 72 h) and 6.52 in assay [2].
For the molecule `OCC[n+]1ccc(-c2nc(-c3ccc(-c4ccc(-c5nc(-c6cc[n+](CCO)cc6)c(C(F)(F)F)o5)cc4)cc3)oc2C(F)(F)F)cc1` [listing 2 of 2 here], the pIC50 in assay [1] (Homo sapiens, HT-29, 72 h) is 5.82; in assay [2], 4.62.
As to `CN(C)C(=O)C[n+]1ccc(-c2nc(-c3ccc(C(c4ccc(-c5nc(-c6cc[n+](CC(=O)N(C)C)cc6)c(C(F)(F)F)o5)cc4)(C(F)(F)F)C(F)(F)F)cc3)oc2C(F)(F)F)cc1`, the pIC50 in assay [1] (Homo sapiens, HT-29, 72 h) is less than 4.70; in assay [2] it was 5.21.
Taken in the same sequence, the figures for `FC(F)(F)C(F)(F)C(F)(F)c1oc(-c2ccc(C(c3ccc(-c4nc(-c5cc[n+](CCCl)cc5)c(C(F)(F)C(F)(F)C(F)(F)F)o4)cc3)(C(F)(F)F)C(F)(F)F)cc2)nc1-c1cc[n+](CCCl)cc1` were 4.81 and 4.94.
